Among the data in ChEMBL document CHEMBL1156231, “Alkylation of a human telomere sequence by heterotrimeric chlorambucil PI polyamide conjugates” (Bioorg Med Chem, 2010) are Activity values, retold here.

Calls of active or inactive are those of the source. The calls are words filed in the database; no cut-off is given here.

The subject of assay [1] is Nucleic Acid. Put plainly: Binding affinity to human telomeric DNA expressed in Escherichia coli DH5alpha assessed as alkylation of complementary C rich site at 50 to 200 nM after 24 hrs by PAGE analysis. The gist of the method:
(§1)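 5'-Texas Red-labelled telomere-containing DNA fragment (insert cloned and propagated in E. coli DH5a, PCR-amplified, purified), alkylated with conjugate at various concentrations in 5 mM sodium phosphate buffer pH 7.0, 10% DMF, room temperature, 24 h. Reaction stopped with calf thymus DNA and heating 95 °C, 5 min. Alkylation sites read by high-resolution denaturing polyacrylamide gel electrophoresis.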

Assay [2] relates to Nucleic Acid. As to the kind of experiment: Binding affinity to human telomeric DNA expressed in Escherichia coli DH5alpha assessed as alkylation of G and C rich strand at 10 nM after 24 hrs by PAGE analysis. The gist of the method:
as §1

The test system of assay [3] is Nucleic Acid. Put plainly: Binding affinity to human telomeric DNA expressed in Escherichia coli DH5alpha assessed as alkylation of G rich 5^-GGTTAGGGTTA-3^ strand at 50 to 200 nM after 24 hrs by PAGE. The gist of the method: as §1

For `CN(C)CCCNC(=O)c1nc(NC(=O)c2nc(NC(=O)c3nc(NC(=O)CCNC(=O)CCNC(=O)c4nc(NC(=O)c5nc(NC(=O)c6nc(NC(=O)CCCc7ccc(N(CCCl)CCCl)cc7)cn6C)cn5C)cn4C)cn3C)cn2C)cn1C`, the outcome in the assay on Nucleic Acid [1] and with Nucleic Acid [2] was Active. In addition, in the assay with Nucleic Acid [3], the result was inactive.
